Test results: article PMC3049929 (Journal of medicinal chemistry, 2008)

What was measured:
[1] = tested on: P. falciparum 3D7 (chloroquine-sensitive); type: cell-based; conditions: Plasmodium falciparum, 3D7, Erythrocyte, 48 h, read-out: ED50 (nM) 3D7
Outline: (§1)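 Parasites cultured in type A+ human erythrocytes (2% hematocrit) in RPMI-1640 with 20% heat-inactivated type A+ human plasma, under 5% CO2/5% O2/90% N2. Test compound in DMSO added to culture at 0.5% parasitemia and 0.5% hematocrit. Incubated 37 °C for 48 h, then [8-3H]hypoxanthine (0.3 µCi) added for a further 24 h. Cells harvested to filter mats and counted by β-scintillation. Uninfected-erythrocyte background subtracted; DMSO-only wells taken as 100% growth. ED50 from linear regression of incorporation vs concentration.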

rat PFT = rat PFT (Rattus norvegicus, UniProt Q02293+Q04631); experiment: rat PFT [3H] scintillation proximity assay; type: biochemical
[2] = tested on: PfPFT (P. falciparum protein farnesyltransferase); experiment: PfPFT [3H] scintillation proximity assay; type: biochemical; conditions: rat PFT IC50 / PfPFT IC50
[3] = tested on: P. falciparum K1 (chloroquine-resistant, pyrimethamine-resistant); type: cell-based; conditions: Plasmodium falciparum, K1, Erythrocyte, 48 h, read-out: ED50 (nM) K1
Outline: as §1

[4] = tested on: P. falciparum K1 (chloroquine-resistant, pyrimethamine-resistant); conditions: strain K1, infected erythrocytes; previously published data ref 26, 27; cited from earlier work
[5] = tested on: P. falciparum 3D7 (chloroquine-sensitive); conditions: strain 3D7, infected erythrocytes; previously published data ref 26, 27; cited from earlier work
[6] = target: PfPFT (P. falciparum protein farnesyltransferase) (Plasmodium falciparum, UniProt Q5EI73+Q5EI74); conditions: 50 nM inhibitor concentration; previously published data ref 26, 27; cited from earlier work
[7] = incubation with liver microsomes; cited from earlier work

Row | Structure (SMILES) | ED50 (nM) K1 [4] | ED50 (nM) 3D7 [5] | also measured
1 | Cn1cnc(S(=O)(=O)N(CC2CCN(C(=O)OC(C)(C)C)CC2)[C@@H]2CCC[C@@H]2N(Cc2cncn2C)c2ccc(C#N)cc2)c1 (racemic) [6d, (±)-[N-(N-tert-Butoxycarbonylpiperidin-4-ylmethyl)-N-{cis-2-[(4-cyanophenyl)(3-methyl-3H-imidazol-4-ylmethyl)amino]cyclopentyl}]-1-methyl-1H-imidazole-4-sulfonamide] |  |  | IC50 [1]: 3000 nM; IC50 (rat PFT): > 1 µM; Selectivity (ratio of rat to P. falciparum PFT IC50 values) [2]: >2.9 fold
2 | Cn1cnc(S(=O)(=O)N(CC2CCN(C(=O)OC(C)(C)C)CC2)[C@H]2CCC[C@@H]2N(Cc2cncn2C)c2ccc(C#N)cc2)c1 (racemic) [7d, (±)-[N-(N-tert-Butoxycarbonylpiperidin-4-ylmethyl)-N-{trans-2-[(4-cyanophenyl)(3-methyl-3H-imidazol-4-ylmethyl)amino]cyclopentyl}]-1-methyl-1H-imidazole-4-sulfonamide] |  |  | IC50 (rat PFT): > 1 µM; IC50 [3]: 600 nM; Selectivity (ratio of rat to P. falciparum PFT IC50 values) [2]: >100 fold
3 | Cn1cnc(S(=O)(=O)N(CCN(Cc2cncn2C)c2ccc(C#N)cc2)Cc2ccccc2)c1 [1a] | 375 nM | 349 nM | 
4 | Cc1ccccc1CN(CCN(Cc1cncn1C)c1ccc(C#N)cc1)S(=O)(=O)c1cn(C)cn1 [1b] | 150 nM | 93 nM | 
5 | Cn1cnc(S(=O)(=O)N(CCN(Cc2cncn2C)c2ccc(C#N)cc2)Cc2ccsc2)c1 [1c] | 240 nM | 150 nM | Inhibition of PfFTase (%) 50 nM [6]: 100%
6 | Cn1cnc(S(=O)(=O)N(CCN(Cc2cncn2C)c2ccc(C#N)cc2)CC2CCN(C(=O)OC(C)(C)C)CC2)c1 [1d] | 54 nM | 88 nM | metabolic stability [7]: limited
7 | Cn1cnc(S(=O)(=O)N(CCN(Cc2cncn2C)c2ccc(C#N)cc2)CC2CCN(c3ncccn3)CC2)c1 [1e] | 85 nM | 130 nM | 
